In ChEMBL document CHEMBL4033671, “Synthesis and biological evaluation of N-(carbobenzyloxy)-l-phenylalanine and N-(carbobenzyloxy)-l-aspartic acid-β-benzyl ester derivatives as potent topoisomerase IIα inhibitors” (Bioorg Med Chem, 2017):
pIC50: −log10 of the molar value.

What was measured:
[1] = biological target: T1, DNA topoisomerase 2-alpha (Homo sapiens, UniProt P11388); experiment: Inhibition of human recombinant topoisomerase-2alpha expressed in Escherichia coli assessed as decrease in relaxation of supercoiled DNA pBR322 at 100 uM after 30 mins by ethidium bromide staining-based agarose gel electrophoresis relative to control
T1 sequence (P11388 whole entry): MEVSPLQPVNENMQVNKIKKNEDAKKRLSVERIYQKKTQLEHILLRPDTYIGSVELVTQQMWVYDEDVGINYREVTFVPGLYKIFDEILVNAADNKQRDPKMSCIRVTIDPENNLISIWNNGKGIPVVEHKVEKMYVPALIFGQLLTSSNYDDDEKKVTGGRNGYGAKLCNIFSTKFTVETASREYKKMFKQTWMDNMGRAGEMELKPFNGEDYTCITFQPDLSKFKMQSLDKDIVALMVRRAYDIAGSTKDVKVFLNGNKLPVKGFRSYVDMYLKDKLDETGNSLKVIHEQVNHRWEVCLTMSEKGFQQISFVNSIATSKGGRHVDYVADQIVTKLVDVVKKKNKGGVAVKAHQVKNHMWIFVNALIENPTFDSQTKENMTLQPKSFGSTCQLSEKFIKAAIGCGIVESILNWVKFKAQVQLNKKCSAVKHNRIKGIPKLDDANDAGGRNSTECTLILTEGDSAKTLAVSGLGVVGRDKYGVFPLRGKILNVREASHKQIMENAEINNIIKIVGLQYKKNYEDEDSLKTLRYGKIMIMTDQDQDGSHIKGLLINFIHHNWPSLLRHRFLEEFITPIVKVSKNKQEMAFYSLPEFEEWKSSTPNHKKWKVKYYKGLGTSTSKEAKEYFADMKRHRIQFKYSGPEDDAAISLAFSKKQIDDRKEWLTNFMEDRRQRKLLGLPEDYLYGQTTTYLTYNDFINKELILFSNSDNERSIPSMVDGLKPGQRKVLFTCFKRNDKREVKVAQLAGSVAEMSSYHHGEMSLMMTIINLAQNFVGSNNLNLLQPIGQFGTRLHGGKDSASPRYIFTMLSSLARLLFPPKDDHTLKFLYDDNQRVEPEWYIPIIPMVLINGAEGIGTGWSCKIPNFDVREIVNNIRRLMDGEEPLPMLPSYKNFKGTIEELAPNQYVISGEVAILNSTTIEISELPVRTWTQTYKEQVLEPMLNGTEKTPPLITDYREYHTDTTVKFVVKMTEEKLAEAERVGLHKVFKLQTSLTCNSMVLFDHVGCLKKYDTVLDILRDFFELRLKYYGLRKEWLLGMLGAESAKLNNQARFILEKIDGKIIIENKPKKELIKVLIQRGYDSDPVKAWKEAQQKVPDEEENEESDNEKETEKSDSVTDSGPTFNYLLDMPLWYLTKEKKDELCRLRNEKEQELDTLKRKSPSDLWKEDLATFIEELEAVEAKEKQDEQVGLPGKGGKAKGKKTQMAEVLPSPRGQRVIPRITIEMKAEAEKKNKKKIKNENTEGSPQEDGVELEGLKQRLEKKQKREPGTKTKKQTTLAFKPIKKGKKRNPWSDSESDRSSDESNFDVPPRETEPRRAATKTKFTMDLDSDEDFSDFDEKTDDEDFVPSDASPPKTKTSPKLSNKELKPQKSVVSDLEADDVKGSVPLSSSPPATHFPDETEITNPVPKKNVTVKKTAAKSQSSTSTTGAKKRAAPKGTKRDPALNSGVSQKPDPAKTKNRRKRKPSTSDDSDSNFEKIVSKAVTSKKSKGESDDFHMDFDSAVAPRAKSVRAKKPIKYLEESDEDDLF
Outline: (§1)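 Relaxation of 500 ng supercoiled pBR322 by 1 unit human topoisomerase I or IIα in reaction buffer, with or without compound (100 µM; 20 µM for selected compounds). Incubated 37 °C for 30 min, stopped with 0.77% SDS/77 mM EDTA. Products run on 1% agarose in TBE at 83 V for 60 min, stained 30 min in ethidium bromide (0.5 µg/mL), imaged under UV; percent inhibition recorded.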

MGC-803 = experiment: Antiproliferative activity against human MGC803 cells after 48 hrs by MTT assay; assay type: functional, cell-based; conditions: MGC-803, 48 h
Outline: (§2)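 Cells seeded at 5×10⁴ per well, left 12 h, then exposed to serial dilutions (final 0, 5.0, 10.0, 20.0, 40.0, 80.0, 100.0 µM) for 48 h. MTT (5.0 mg/mL stock, 10 µL) added for 4 h, formazan dissolved in DMSO, absorbance read at 490 nm. Inhibition = (1−A_treatment/A_control)×100%; IC50 is the concentration giving 50% growth inhibition. Triplicate wells, at least three independent experiments, mean ± SD.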

HeLa = experiment: Antiproliferative activity against human HeLa cells after 48 hrs by MTT assay; assay type: functional, cell-based; outline: as §2
MCF7 = experiment: Antiproliferative activity against human MCF7 cells after 48 hrs by MTT assay; assay type: functional, cell-based; conditions: MCF7, 48 h; outline: as §2
A549 = experiment: Antiproliferative activity against human A549 cells after 48 hrs by MTT assay; assay type: functional, cell-based; conditions: A549, 48 h; outline: as §2
[2] = biological target: T2, DNA topoisomerase 1 (Homo sapiens) (UniProt P11387); experiment: Inhibition of human recombinant topoisomerase-1 assessed as decrease in relaxation of supercoiled DNA pBR322 at 100 uM after 30 mins by ethidium bromide staining-based agarose gel electrophoresis relative to control; outline: as §1
T2 sequence (whole entry): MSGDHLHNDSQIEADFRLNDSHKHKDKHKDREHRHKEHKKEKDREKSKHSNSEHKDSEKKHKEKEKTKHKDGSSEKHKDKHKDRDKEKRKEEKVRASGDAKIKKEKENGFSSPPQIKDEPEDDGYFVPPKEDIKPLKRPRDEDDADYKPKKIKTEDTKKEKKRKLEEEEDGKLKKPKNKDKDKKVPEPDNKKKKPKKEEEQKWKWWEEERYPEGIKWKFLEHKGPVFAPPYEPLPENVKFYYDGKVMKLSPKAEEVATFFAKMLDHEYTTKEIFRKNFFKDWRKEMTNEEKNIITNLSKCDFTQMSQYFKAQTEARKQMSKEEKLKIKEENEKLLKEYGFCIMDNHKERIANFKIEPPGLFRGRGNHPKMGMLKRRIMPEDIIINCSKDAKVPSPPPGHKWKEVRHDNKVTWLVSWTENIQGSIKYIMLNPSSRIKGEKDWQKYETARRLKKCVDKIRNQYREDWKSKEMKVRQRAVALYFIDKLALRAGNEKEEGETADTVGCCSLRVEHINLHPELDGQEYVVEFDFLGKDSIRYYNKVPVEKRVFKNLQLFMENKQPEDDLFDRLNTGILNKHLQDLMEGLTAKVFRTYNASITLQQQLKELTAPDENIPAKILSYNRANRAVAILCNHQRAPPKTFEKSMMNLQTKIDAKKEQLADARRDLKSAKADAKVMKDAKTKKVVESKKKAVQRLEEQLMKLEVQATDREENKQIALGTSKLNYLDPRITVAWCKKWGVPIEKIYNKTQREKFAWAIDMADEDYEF

[3] = biological target: T1, DNA topoisomerase 2-alpha; experiment: Inhibition of human recombinant topoisomerase-2alpha expressed in Escherichia coli assessed as decrease in relaxation of supercoiled DNA pBR322 at 20 uM after 30 mins by ethidium bromide staining-based agarose gel electrophoresis relative to control; outline: as §1
[4] = biological target: T1, DNA topoisomerase 2-alpha; experiment: Inhibition of human recombinant topoisomerase-2alpha expressed in Escherichia coli assessed as decrease in relaxation of supercoiled DNA pBR322 after 30 mins by ethidium bromide staining-based agarose gel electrophoresis; outline: as §1
[5] = biological target: T2, DNA topoisomerase 1 (Homo sapiens); experiment: Inhibition of human recombinant topoisomerase-1 assessed as decrease in relaxation of supercoiled DNA pBR322 at 20 uM after 30 mins by ethidium bromide staining-based agarose gel electrophoresis relative to control; outline: as §1

SMILES | inhibition [1] [%] | pIC50 (MGC-803) | pIC50 (HeLa) | pIC50 (MCF7) | pIC50 (A549) | inhibition [2] [%] | inhibition [3] [%] | pIC50 [4] | inhibition [5] [%]
O=C(C[C@H](NC(=O)OCc1ccccc1)C(=O)N[C@H](COC(=O)c1ccccc1Cl)Cc1ccccc1)OCc1ccccc1 | 41.4 | < 4.30 | < 4.30 | < 4.30 | < 4.30 | -0 |  |  | 
CCC(=O)OC[C@H](Cc1ccccc1)NC(=O)[C@H](Cc1ccccc1)NC(=O)OCc1ccccc1 | 86.1 | < 4.30 | < 4.30 | < 4.30 | < 4.30 | -0 | 45.6 |  | 
COc1ccc(C(=O)OC[C@H](Cc2ccccc2)NC(=O)[C@H](Cc2ccccc2)NC(=O)OCc2ccccc2)cc1OC | 83.2 | 4.39 | 4.46 | 4.38 | < 4.30 | 5.4 | 28.1 |  | 
O=C(O)C[C@H](NC(=O)OCc1ccccc1)C(=O)O |  |  |  |  |  |  |  | 4.57 | 
O=C(C[C@H](NC(=O)OCc1ccccc1)C(=O)N[C@H](COC(=O)c1ccccc1)Cc1ccccc1)OCc1ccccc1 | 68.4 | 4.49 | 4.55 | 4.40 | 4.34 | -0 | 20.1 |  | 
O=C(N[C@@H](Cc1ccccc1)C(=O)N[C@H](COC(=O)c1ccccc1)Cc1ccccc1)OCc1ccccc1 | 75.7 | 4.41 | 4.52 | 4.39 | 4.31 | 29.5 | 25.6 |  | -0
CC[C@@]1(O)C(=O)OCc2c1cc1n(c2=O)Cc2cc3ccccc3nc2-1 [CAMPTOTHECIN] |  | 5.02 | 5.00 | 4.54 | 4.87 |  |  |  | 
CCC(=O)OC[C@H](Cc1ccccc1)NC(=O)[C@H](CC(=O)OCc1ccccc1)NC(=O)OCc1ccccc1 | 63.8 | < 4.30 | 4.30 | 4.39 | < 4.30 | 45.2 | 19.7 |  | -0
Cc1ccccc1C(=O)OC[C@H](Cc1ccccc1)NC(=O)[C@H](Cc1ccccc1)NC(=O)OCc1ccccc1 | 62.8 | 4.37 | 4.40 | 4.41 | < 4.30 | 7.3 | 42.1 |  | 
CC(=O)OC[C@H](Cc1ccccc1)NC(=O)[C@H](CC(=O)OCc1ccccc1)NC(=O)OCc1ccccc1 | 6.7 | < 4.30 | < 4.30 | 4.33 | < 4.30 | 15 |  |  | -0
O=C(N[C@@H](Cc1ccccc1)C(=O)N[C@H](COC(=O)c1ccccc1Cl)Cc1ccccc1)OCc1ccccc1 | 4.1 | 4.37 | < 4.30 | 4.37 | < 4.30 | -0 |  |  | 
Cc1ccccc1C(=O)OC[C@H](Cc1ccccc1)NC(=O)[C@H](CC(=O)OCc1ccccc1)NC(=O)OCc1ccccc1 | 28.2 | < 4.30 | 4.35 | 4.38 | < 4.30 | -0 |  |  | 
COc1ccc(C(=O)OC[C@H](Cc2ccccc2)NC(=O)[C@H](CC(=O)OCc2ccccc2)NC(=O)OCc2ccccc2)cc1OC | 84.6 | 4.37 | 4.40 | 4.55 | 4.32 | 20.2 | 49.8 |  | -0
COc1cc([C@@H]2c3cc4c(cc3[C@@H](O[C@@H]3O[C@@H]5CO[C@@H](C)O[C@H]5[C@H](O)[C@H]3O)[C@H]3COC(=O)[C@H]23)OCO4)cc(OC)c1O [ETOPOSIDE] |  | 4.68 | 4.80 | 4.62 | 4.70 |  |  |  | 
O=C(C[C@H](NC(=O)OCc1ccccc1)C(=O)N[C@H](COC(=O)c1ccc(Cl)cc1)Cc1ccccc1)OCc1ccccc1 | 92.9 | 4.55 | 4.75 | 4.66 | 4.52 | 9.5 | 51.2 |  | 
O=C(N[C@@H](Cc1ccccc1)C(=O)N[C@H](COC(=O)c1ccc(Cl)cc1)Cc1ccccc1)OCc1ccccc1 | 3.2 | 4.42 | 4.65 | 4.44 | 4.37 | -0 |  |  | 
